Source: ChEMBL document CHEMBL4052595, “Application of Residual Dipolar Couplings and Selective Quantitative NOE to Establish the Structures of Tetranortriterpenoids from Xylocarpus rumphii” (J Nat Prod, 2017)
Activity calls are given as the source filed them.

Legend:
Assay type in all cases: functional, cell-based
BT-549 = test: Growth inhibition of human BT549 cells at 10^-5 M incubated for 48 hrs by sulforhodamine B assay
Outline: (§1)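 Run in the NCI59 one-dose cell-line screen, with each compound tested at a single concentration of 1 × 10−5 M.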

T47D = test: Growth inhibition of human T47D cells at 10^-5 M incubated for 48 hrs by sulforhodamine B assay
Outline: (§2)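 Tested at a single concentration of 1 × 10−5 M as part of the NCI59 cell-line one-dose screen.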

Hs-578T = test: Growth inhibition of human Hs 578T cells at 10^-5 M incubated for 48 hrs by sulforhodamine B assay; outline: as §1
MCF7 = test: Growth inhibition of human MCF7 cells at 10^-5 M incubated for 48 hrs by sulforhodamine B assay; outline: as §1
MDA-MB-231 = test: Growth inhibition of human MDA-MB-231 cells at 10^-5 M incubated for 48 hrs by sulforhodamine B assay; outline: as §1
DU-145 = test: Growth inhibition of human DU145 cells at 10^-5 M incubated for 48 hrs by sulforhodamine B assay; outline: as §1
UO-31 = test: Growth inhibition of human UO31 cells at 10^-5 M incubated for 48 hrs by sulforhodamine B assay; outline: as §2
PC-3 = test: Growth inhibition of human PC3 cells at 10^-5 M incubated for 48 hrs by sulforhodamine B assay; outline: as §1
SN12C = test: Growth inhibition of human SN12C cells at 10^-5 M incubated for 48 hrs by sulforhodamine B assay; outline: as §1
TK-10 = test: Growth inhibition of human TK10 cells at 10^-5 M incubated for 48 hrs by sulforhodamine B assay; outline: as §2
RXF 393 = test: Growth inhibition of human RXF393 cells at 10^-5 M incubated for 48 hrs by sulforhodamine B assay; outline: as §1
ACHN = test: Growth inhibition of human ACHN cells at 10^-5 M incubated for 48 hrs by sulforhodamine B assay; outline: as §1
CAKI-1 = test: Growth inhibition of human Caki1 cells at 10^-5 M incubated for 48 hrs by sulforhodamine B assay; outline: as §1
A498 = test: Growth inhibition of human A498 cells at 10^-5 M incubated for 48 hrs by sulforhodamine B assay; outline: as §1
786-0 = test: Growth inhibition of human 786-0 cells at 10^-5 M incubated for 48 hrs by sulforhodamine B assay; outline: as §1
NCI/ADR-RES = test: Growth inhibition of human NCI/ADR-RES cells at 10^-5 M incubated for 48 hrs by sulforhodamine B assay; outline: as §1
SK-OV-3 = test: Growth inhibition of human SKOV3 cells at 10^-5 M incubated for 48 hrs by sulforhodamine B assay; outline: as §1
OVCAR-8 = test: Growth inhibition of human OVCAR8 cells at 10^-5 M incubated for 48 hrs by sulforhodamine B assay; outline: as §1
OVCAR-4 = test: Growth inhibition of human OVCAR4 cells at 10^-5 M incubated for 48 hrs by sulforhodamine B assay; outline: as §1
OVCAR-5 = test: Growth inhibition of human OVCAR5 cells at 10^-5 M incubated for 48 hrs by sulforhodamine B assay; outline: as §1
IGROV-1 = test: Growth inhibition of human IGROV1 cells at 10^-5 M incubated for 48 hrs by sulforhodamine B assay; outline: as §1
OVCAR-3 = test: Growth inhibition of human OVCAR3 cells at 10^-5 M incubated for 48 hrs by sulforhodamine B assay; outline: as §1
UACC-62 = test: Growth inhibition of human UACC62 cells at 10^-5 M incubated for 48 hrs by sulforhodamine B assay; outline: as §2
SK-MEL-5 = test: Growth inhibition of human SK-MEL-5 cells at 10^-5 M incubated for 48 hrs by sulforhodamine B assay; outline: as §1
UACC-257 = test: Growth inhibition of human UACC257 cells at 10^-5 M incubated for 48 hrs by sulforhodamine B assay; outline: as §2
SK-MEL-28 = test: Growth inhibition of human SK-MEL-28 cells at 10^-5 M incubated for 48 hrs by sulforhodamine B assay; outline: as §1
MDA-MB-435 = test: Growth inhibition of human MDA-MB-435 cells at 10^-5 M incubated for 48 hrs by sulforhodamine B assay; outline: as §1
SK-MEL-2 = test: Growth inhibition of human SK-MEL-2 cells at 10^-5 M incubated for 48 hrs by sulforhodamine B assay; outline: as §1
M14 = test: Growth inhibition of human M14 cells at 10^-5 M incubated for 48 hrs by sulforhodamine B assay; outline: as §1
U-251 = test: Growth inhibition of human U251 cells at 10^-5 M incubated for 48 hrs by sulforhodamine B assay; outline: as §2
LOX IMVI = test: Growth inhibition of human LOXIMVI cells at 10^-5 M incubated for 48 hrs by sulforhodamine B assay; outline: as §1
SNB-19 = test: Growth inhibition of human SNB19 cells at 10^-5 M incubated for 48 hrs by sulforhodamine B assay; outline: as §1
SNB-75 = test: Growth inhibition of human SNB75 cells at 10^-5 M incubated for 48 hrs by sulforhodamine B assay; outline: as §1
SF-539 = test: Growth inhibition of human SF539 cells at 10^-5 M incubated for 48 hrs by sulforhodamine B assay; outline: as §1
SF-268 = test: Growth inhibition of human SF268 cells at 10^-5 M incubated for 48 hrs by sulforhodamine B assay; outline: as §1
SF-295 = test: Growth inhibition of human SF295 cells at 10^-5 M incubated for 48 hrs by sulforhodamine B assay; outline: as §1
SW-620 = test: Growth inhibition of human SW620 cells at 10^-5 M incubated for 48 hrs by sulforhodamine B assay; outline: as §2
HT-29 = test: Growth inhibition of human HT-29 cells at 10^-5 M incubated for 48 hrs by sulforhodamine B assay; outline: as §1
KM12 = test: Growth inhibition of human KM12 cells at 10^-5 M incubated for 48 hrs by sulforhodamine B assay; outline: as §1
HCT-116 = test: Growth inhibition of human HCT116 cells at 10^-5 M incubated for 48 hrs by sulforhodamine B assay; outline: as §1
HCT-15 = test: Growth inhibition of human HCT15 cells at 10^-5 M incubated for 48 hrs by sulforhodamine B assay; outline: as §1
HCC 2998 = test: Growth inhibition of human HCC2998 cells at 10^-5 M incubated for 48 hrs by sulforhodamine B assay; outline: as §1
NCI-H522 = test: Growth inhibition of human NCI-H522 cells at 10^-5 M incubated for 48 hrs by sulforhodamine B assay; outline: as §1
COLO 205 = test: Growth inhibition of human COLO205 cells at 10^-5 M incubated for 48 hrs by sulforhodamine B assay; outline: as §1
NCI-H460 = test: Growth inhibition of human NCI-H460 cells at 10^-5 M incubated for 48 hrs by sulforhodamine B assay; outline: as §1
NCI-H23 = test: Growth inhibition of human NCI-H23 cells at 10^-5 M incubated for 48 hrs by sulforhodamine B assay; outline: as §1
NCI-H322M = test: Growth inhibition of human NCI-H322M cells at 10^-5 M incubated for 48 hrs by sulforhodamine B assay; outline: as §1
NCI-H226 = test: Growth inhibition of human NCI-H226 cells at 10^-5 M incubated for 48 hrs by sulforhodamine B assay; outline: as §1
HOP-62 = test: Growth inhibition of human HOP62 cells at 10^-5 M incubated for 48 hrs by sulforhodamine B assay; outline: as §1
HOP-92 = test: Growth inhibition of human HOP92 cells at 10^-5 M incubated for 48 hrs by sulforhodamine B assay; outline: as §1
A549 = test: Growth inhibition of human A549/ATCC cells at 10^-5 M incubated for 48 hrs by sulforhodamine B assay; outline: as §1
EKVX = test: Growth inhibition of human EKVX cells at 10^-5 M incubated for 48 hrs by sulforhodamine B assay; outline: as §1
SR = test: Growth inhibition of human SR cells at 10^-5 M incubated for 48 hrs by sulforhodamine B assay; outline: as §1
MOLT-4 = test: Growth inhibition of human MOLT4 cells at 10^-5 M incubated for 48 hrs by sulforhodamine B assay; outline: as §1
RPMI-8226 = test: Growth inhibition of human RPMI8226 cells at 10^-5 M incubated for 48 hrs by sulforhodamine B assay; outline: as §1
K562 = test: Growth inhibition of human K562 cells at 10^-5 M incubated for 48 hrs by sulforhodamine B assay; outline: as §1
CCRF-CEM = test: Growth inhibition of human CCRF-CEM cells at 10^-5 M incubated for 48 hrs by sulforhodamine B assay; outline: as §1
HL-60(TB) = test: Growth inhibition of human HL-60(TB) cells at 10^-5 M incubated for 48 hrs by sulforhodamine B assay
Outline: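 Run in the NCI59 cell-line one-dose screen, with each compound tested at a single concentration of 1 × 10−5 M.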

Measured: growth inhibition (GI)

CC[C@H](C)C(=O)O[C@@H]1[C@H]2[C@@H](OC(=O)C(C)C)C(C)(C)[C@H](CC(=O)OC)[C@@]3(C)[C@H]4CC[C@]5(C)C(=CC(=O)O[C@H]5C5=CC(O)OC5=O)[C@@]14O[C@@]23O (stereo partly drawn)
inactive: all assays above
